Assay [1] deals with hCA VI (Homo sapiens, UniProt P23280). Put plainly: stopped-flow CO2 hydration assay, hCA VI. It counts as biochemical.
In assay [2] the test system is non-small cell lung carcinoma A549. Put plainly: cell proliferation, CCK-8 assay, A549. In kind it is cell-based. The conditions noted are these: A549 cells, 72 hours, hypoxic conditions. For orientation: Tetrazolium dyes change colour on reduction, which living cells bring about.
Assay [3] relates to pancreatic epithelioid carcinoma PANC-1. Kind of assay: cell proliferation, CCK-8 assay, PANC-1. In kind it is cell-based. The conditions noted are these: PANC-1 cells, 72 hours, hypoxic conditions.
Assay [4] concerns MDA-MB-231 cells. Kind of assay: cell proliferation assay, cell counting by flow cytometry. The conditions noted are these: MDA-MB-231, 72 hours, hypoxic conditions. It counts as cell-based, human. Summed up: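 MDA-MB-231 cells were grown in DMEM with 10% FBS, 1% penicillin/streptomycin and 1% glutamine, kept at low passage, and held under hypoxia (1% O₂, 5% CO₂). Cells were seeded at 10.000 per well and treated in 1% FBS with increasing compound concentrations for 72 h at 37 °C. They were then detached with trypsin/2 mM EDTA and counted by flow cytometry. Counts are given as % of untreated control (mean ± SEM) with IC₅₀.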

The target in assay [5] is T1, hCA II (Homo sapiens, UniProt P00918). The conditions noted are these: read-out: KI hCA II; stopped-flow hydration assay; values marked *; cited from earlier work.
Assay [6] addresses hCA I (Homo sapiens, UniProt P00915). Put plainly: stopped-flow CO2 hydration assay, hCA I. In kind it is biochemical. In a few lines: (§1)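 Recombinant in-house enzyme, preincubated 15 min at room temperature with inhibitor. Inhibitor stock was 0.1 mM in water, diluted down to 0.01 nM. CO₂ (1.7–17 mM) hydration was followed by stopped-flow with 0.2 mM phenol red at 557 nm, in 20 mM HEPES pH 7.5 with 20 mM Na₂SO₄, over 10–100 s. Initial rates came from six traces and were corrected for the uncatalysed rate. Ki was obtained by non-linear least squares, mean of ≥3 measurements.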

The target of assay [7] is T1, hCA II. Kind of assay: stopped-flow CO2 hydration assay, hCA II. In kind it is biochemical. In a few lines: as §1
The target of assay [8] is hCA IX (Homo sapiens, UniProt Q16790). Kind of assay: stopped-flow CO2 hydration assay, hCA IX. The conditions noted are these: for SI I/IX: ratio of KI hCA I to KI hCA IX; for SI II/IX: ratio of KI hCA II to KI hCA IX. It counts as biochemical.
For assay [9], the target named is hCA XII (Homo sapiens, UniProt O43570). Kind of assay: stopped-flow CO2 hydration assay, hCA XII. In kind it is biochemical. The conditions noted are these: for SI I/XII: ratio of KI hCA I to KI hCA XII; for Ki: KI hCA XII, stopped-flow hydration assay; for SI II/XII: ratio of KI hCA II to KI hCA XII.
hCA XII, sequence (O43570 25-354): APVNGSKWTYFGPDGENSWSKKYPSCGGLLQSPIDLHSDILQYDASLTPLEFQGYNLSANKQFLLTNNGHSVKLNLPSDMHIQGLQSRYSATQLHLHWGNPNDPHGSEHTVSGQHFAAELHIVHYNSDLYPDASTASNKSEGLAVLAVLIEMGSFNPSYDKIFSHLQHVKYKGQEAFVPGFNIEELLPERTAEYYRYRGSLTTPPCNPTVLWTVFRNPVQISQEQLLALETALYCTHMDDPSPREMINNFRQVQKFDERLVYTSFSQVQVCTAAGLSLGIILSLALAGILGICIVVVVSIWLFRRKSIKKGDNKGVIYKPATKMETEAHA

The structures appear in SMILES notation. “Also recorded” adds a separate entry of the source. Read-outs that look alike come from different tables or passages of the source.

hCA I, sequence (P00915 whole entry): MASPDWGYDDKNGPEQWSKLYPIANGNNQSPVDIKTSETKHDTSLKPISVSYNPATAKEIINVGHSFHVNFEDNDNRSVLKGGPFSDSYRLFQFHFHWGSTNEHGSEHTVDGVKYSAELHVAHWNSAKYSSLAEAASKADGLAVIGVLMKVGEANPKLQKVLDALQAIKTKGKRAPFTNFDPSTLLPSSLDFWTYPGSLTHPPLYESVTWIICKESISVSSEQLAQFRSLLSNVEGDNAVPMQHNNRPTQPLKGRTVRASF
hCA VI, sequence (P23280 18-308): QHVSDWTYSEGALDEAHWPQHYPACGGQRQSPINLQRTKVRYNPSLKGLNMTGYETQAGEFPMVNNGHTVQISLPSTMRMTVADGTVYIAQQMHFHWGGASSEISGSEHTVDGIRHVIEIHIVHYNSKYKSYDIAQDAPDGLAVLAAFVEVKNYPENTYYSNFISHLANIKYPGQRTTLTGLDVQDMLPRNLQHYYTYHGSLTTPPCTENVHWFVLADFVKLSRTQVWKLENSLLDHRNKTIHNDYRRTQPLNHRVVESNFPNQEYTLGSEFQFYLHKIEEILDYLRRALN

Usually Ki stands for a dissociation constant, usually derived from enzyme kinetics or from competition with a known ligand. Consider `C#Cc1cccc(Nc2ncnc3cc(OCCOC)c(OCCOC)cc23)c1` [ERL, erlotinib], for which the figures for the Ki in [1] and in [5] were 453 nM and 3980 nM, respectively. For the same compound, the “antiproliferative effect” value in [2] and in assay [3] was “displayed an antiproliferative effect” each time. The “anti-proliferative effect” value in [4] is listed as “mild reduction of cell proliferation; also recorded: low efficacy”.

Consider `Cc1cn([C@H]2C[C@H](N=[N+]=[N-])[C@@H](CO)O2)c(=O)[nH]c1=O` [AZT, azidothymidine, reference compound], for which the Ki is 250 nM in [6]; 12.1 nM in assay [7]; 505 nM in assay [1]; 25.7 nM in assay [8]; 684 nM in assay [5]. The “SI I/IX” value in assay [8] was 9.73. Also, the “SI II/IX” value in [8] is recorded as 0.47. Also, the “SI I/XII” value in assay [9] is recorded as 43.86.

Compound `COCCOc1cc2ncnc(Nc3cccc(-c4cn(CCOCCOCCOCCOCCOCCNC(=O)Nc5cccc(S(N)(=O)=O)c5)nn4)c3)c2cc1OCCOC` [compound 12a, 3-(3-(17-(4-(3-((6,7-Bis(2-methoxyethoxy)quinazoline-4-yl)amino)phenyl)-1H-1,2,3-triazol-1-yl)-3,6,9,12,15-pentaoxaheptadecyl)ureido)benzenesulfonamide] came in with a Ki in assay [6] of 70100 nM. The inhibitory constant (Ki) in assay [7] amounted to 1020 nM. Moreover, in assay [8], the Ki amounted to 4470 nM, the “SI I/IX” value was found to be 15.7 and the “SI II/IX” value is recorded as 0.23. Moreover, in assay [9], affinity was put at a Ki of 6400 nM, the “SI I/XII” value is given as 11.0 and the “SI II/XII” value stood at 0.16.

For the compound `COCCOc1cc2ncnc(Nc3cccc(-c4cn(CCOCCOCCOCCOCCOCCC(=O)NCc5ccc(S(N)(=O)=O)cc5)nn4)c3)c2cc1OCCOC` [compound 10a, 1-(4-(3-((6,7-Bis(2-methoxyethoxy)quinazolin-4-yl)amino)phenyl)-1H-1,2,3-triazol-1-yl)-N-(4-sulfamoylbenzyl)-3,6,9,12,15-pentaoxaoctadecan-18-amide], the Ki in assay [6] worked out at 903 nM. Also, the affinity in [7] corresponds to a Ki of 253 nM. In assay [8], the inhibition constant (Ki) is 4160 nM, the “SI I/IX” value was 0.22 and the “SI II/IX” value is recorded as 0.06. In [9], the Ki turned out to be 3300 nM, the “SI I/XII” value is recorded as 0.27 and the “SI II/XII” value is 0.08.

`NS(=O)(=O)c1ccc(NC(=O)Nc2ccc(F)cc2)cc1` [SLC-0111]: the “antiproliferative effect” value in assay [2] and in [3] was “ineffective” throughout.

As to `COCCOc1cc2ncnc(Nc3cccc(-c4cn(CCOCCOCCOCCNC(=S)Nc5ccc(S(N)(=O)=O)cc5)nn4)c3)c2cc1OCCOC` [compound 8b, 4-(3-(2-(2-(2-(2-(4-(3-((6,7-Bis(2-methoxyethoxy)quinazolin-4-yl)amino)phenyl)-1H-1,2,3-triazol-1-yl)ethoxy)ethoxy)ethoxy)ethyl)thioureido)benzenesulfonamide], the affinity in [6], expressed as Ki, was 3140 nM. For the same compound, the Ki in assay [7] was 135 nM. For the same compound, in assay [8], the Ki was 112 nM, the “SI I/IX” value came out at 28 and the “SI II/IX” value is on record as 1.2. In addition, in assay [9], the affinity corresponds to a Ki of 5.33 nM, the “SI I/XII” value amounted to 590 and the “SI II/XII” value was determined as 25.4.

These data come from paper PMC12243159 (RSC Medicinal Chemistry, 2025).
